Measurements gathered from unrelated publications.
Compare with care: the assays were run in different laboratories.
Target: Rho-associated protein kinase 1 (ROCK1, Homo sapiens, UniProt Q13464)

SMILES	observed	action	technique	concentration	quantity	value
Cc1cc(-c2ccnc3[nH]cc(F)c23)cc(F)c1[C@@]1(O)[C@H](C)CN(C2CCS(=O)(=O)CC2)C[C@@H]1C	enzyme activity	inhibitor		0.1 µM	remaining activity	7.04%
CO[C@@H]1[C@H](N(C)C(=O)c2ccccc2)C[C@H]2O[C@]1(C)n1c3ccccc3c3c4c(c5c6ccccc6n2c5c31)C(=O)NC4	enzyme activity	inhibitor		1 µM	inhibition	43%
CN1CCN(C(=O)c2ccc(NC(=O)Nc3ccc(N(C)c4ccnc(Nc5ccc(CS(C)(=O)=O)cc5)n4)cc3)cc2)CC1	binding			1 µM	remaining binding	17%
C=CC(=O)N1CCC[C@@H](n2nc(-c3ccc(Oc4ccccc4)cc3)c3c(N)ncnc32)C1	enzyme activity	inhibitor		1 µM	inhibition	26%
C[C@H]1CC[C@H](n2c3cnccc3c3cnc(Nc4ccc5c(n4)CCN(C(=O)CO)C5)nc32)CC1	cell-free assay			1 µM	remaining signal	100%
Cc1cc(-c2ccnc3[nH]cc(F)c23)cc(F)c1[C@@]1(O)[C@H](C)CN(C(=O)CN)C[C@@H]1C	enzyme activity	inhibitor		15 nM	remaining activity	48.7%
CCCCC(=O)Nc1ccc(-c2ccc3ncn(CCC)c(=O)c3c2)cn1	binding		competition with immobilised ligand	0.5 µM	remaining binding	100%
Cc1cc(O)c(-c2ccc([C@@H](C)CN(C)C)cc2)c2c1[nH]c(=O)c1sccc12	enzyme activity	inhibitor		0.1 µM	inhibition	-3.74%
COc1ccc2oc(-c3ccc4nc(N)oc4c3)c/c(=N\c3ccccc3NC(=O)CCN)c2c1	binding			1 µM	remaining binding	106%
